In ChEMBL document CHEMBL3227936, “Actions of two dopamine derivatives at adreno- and cholinoceptors” (J Med Chem, 1979):
Activity calls are given as the source filed them. The rule behind the calls is not given here.

What was measured:
Acetylcholinesterase = target: T1, Acetylcholinesterase (Gallus gallus, UniProt P36196); test: Inhibition of acetylcholine esterase in chicken biventer cervicis muscle assessed as rate of acetylcholine hydrolysis by Ellman's method; set-up: species or system Muscle tissue; conditions: read-out: I50
T1 sequence (P36196 whole entry): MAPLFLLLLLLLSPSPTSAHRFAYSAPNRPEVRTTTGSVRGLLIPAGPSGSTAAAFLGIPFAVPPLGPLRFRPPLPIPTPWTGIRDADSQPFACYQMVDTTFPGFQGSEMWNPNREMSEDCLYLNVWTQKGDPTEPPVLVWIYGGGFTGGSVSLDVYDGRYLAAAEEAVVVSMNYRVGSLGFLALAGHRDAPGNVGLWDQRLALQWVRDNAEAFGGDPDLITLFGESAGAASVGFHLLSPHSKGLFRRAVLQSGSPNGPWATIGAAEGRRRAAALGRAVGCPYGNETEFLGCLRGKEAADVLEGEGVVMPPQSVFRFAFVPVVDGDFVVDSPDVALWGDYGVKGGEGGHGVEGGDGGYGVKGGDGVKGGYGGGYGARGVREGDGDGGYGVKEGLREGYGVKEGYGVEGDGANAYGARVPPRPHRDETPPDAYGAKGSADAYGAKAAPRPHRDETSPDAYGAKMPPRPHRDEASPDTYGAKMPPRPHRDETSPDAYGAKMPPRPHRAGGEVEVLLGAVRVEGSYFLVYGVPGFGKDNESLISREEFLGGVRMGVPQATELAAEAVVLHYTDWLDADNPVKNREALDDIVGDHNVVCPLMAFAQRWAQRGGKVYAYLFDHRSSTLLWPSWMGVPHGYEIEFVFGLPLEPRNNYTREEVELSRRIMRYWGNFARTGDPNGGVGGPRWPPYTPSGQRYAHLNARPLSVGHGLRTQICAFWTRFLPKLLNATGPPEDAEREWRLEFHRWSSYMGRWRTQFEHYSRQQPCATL
Method in brief: (§1)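 Chick biventer cervicis muscle homogenates were assayed for cholinesterase with acetylthiocholine as substrate by Ellman's colorimetric method as modified by Gandiha et al. Absorbance change was read at 412 nm. Hydrolysis rates (µmol min^-1 g^-1) were compared with and without drug.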

Felis catus [1] = test: Reduction of mean blood pressure in cat at 0.2 to 3 mg/kg, iv; type: functional, organism-based
Method in brief: (§2)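 Adult cats of either sex were anesthetized with α-chloralose 80 mg/kg plus sodium pentobarbitone 6 mg/kg ip, and nearly all were bilaterally vagotomized. Drugs were given iv via a femoral or brachial vein in acid-0.9% saline (pH 4.5). The sciatic nerve was stimulated to evoke soleus contractions, with maximal twitches at 0.1 Hz. Responses were recorded continuously.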

Felis catus [2] = test: Reduction of heart rate in cat at 0.2 to 3 mg/kg, iv; type: functional, organism-based; method in brief: as §2
Felis catus [3] = test: Reduction of mean blood pressure in cat at 0.2 to 3 mg/kg, iv in presence of atropine; type: functional, organism-based
Method in brief: (§3)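 Cats were anesthetized with α-chloralose 80 mg/kg plus pentobarbitone 6 mg/kg ip and vagotomized. Drugs were given iv in acid saline pH 4.5. Heart rate and blood pressure responses were recorded before and after atropine 1 mg/kg.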

Felis catus [4] = test: Reduction of heart rate in cat at 0.2 to 3 mg/kg, iv in presence of atropine; type: functional, organism-based; method in brief: as §3
Felis catus [5] = test: Reduction of mean blood pressure in atropinized-cat at 0.2 to 3 mg/kg, iv in presence of phentolamine; type: functional, organism-based
Method in brief: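 In atropinized cats (atropine 1 mg/kg) under chloralose–pentobarbitone anesthesia, drugs in acid saline pH 4.5 were given iv. Mean blood pressure responses were recorded with phentolamine 2 mg/kg.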

Felis catus [6] = test: Reduction of twitch tension in soleus muscle of electrically stimulated cat at 0.2 to 3 mg/kg, iv; type: functional, organism-based; method in brief: as §2
Felis catus [7] = test: Reduction of fused incomplete tetanic contraction in soleus muscle of electrically stimulated cat at 0.2 to 3 mg/kg, iv in presence of antagonist propranalol; type: functional, organism-based
Method in brief: (§4)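 In chloralose–pentobarbitone anesthetized cats, the sciatic nerve was stimulated to evoke soleus contractions. Drugs were given iv in acid saline pH 4.5, and responses were recorded after propranolol 0.4 mg/kg.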

Felis catus [8] = test: Reduction of fused incomplete tetanic contraction in soleus muscle of electrically stimulated cat at 0.2 to 3 mg/kg, iv; type: functional, organism-based; method in brief: as §2
Felis catus [9] = test: Reduction of twitch tension in soleus muscle of electrically stimulated cat at 0.2 to 3 mg/kg, iv in presence of antagonist propranolol; type: functional, organism-based; method in brief: as §4
Gallus gallus [10] = species on record: Gallus gallus; test: Agonist activity at cholinergic receptor in chicken biventer cervicis nerve muscle assessed as blockade of twitch accompanied with contracture at 10 to 200 ug/ml
Gallus gallus [11] = species on record: Gallus gallus; test: Agonist activity at cholinergic receptor in chicken biventer cervicis nerve muscle assessed as blockade of twitch response at 10 to 200 ug/ml in presence of choline
Gallus gallus [12] = species on record: Gallus gallus; test: Agonist activity at cholinergic receptor in chicken biventer cervicis nerve muscle assessed as blockade of twitch response at 10 to 200 ug/ml in presence of caffeine
Cavia porcellus [13] = species on record: Cavia porcellus; test: Agonist activity at muscarinic acetylcholine receptor in guinea pig ileum smooth muscle assessed as contraction; type: tissue-based
Method in brief: (§5)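 Guinea pig ileum segments were kept in Tyrode solution at 32 °C and bubbled with air. Isotonic contractions to cholinergic agonists were recorded, and log concentration–effect curves were built. Points are means of at least four experiments.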

[14] = target: T2, Acetylcholinesterase (Gallus gallus) (UniProt P36196); test: Inhibition of acetylcholine esterase in chicken biventer cervicis muscle assessed as rate of acetylcholine hydrolysis at 1.3 X 10^-3 M by Ellman's method; conditions: Muscle tissue; method in brief: as §1
T2 sequence (whole entry): T1 sequence (P36196 whole entry)

Gallus gallus [15] = species on record: Gallus gallus; test: Agonist activity at cholinergic receptor in chicken biventer cervicis nerve muscle assessed as blockade of twitch response at 10 to 200 ug/ml in presence of physostigmine
Gallus gallus [16] = species on record: Gallus gallus; test: Agonist activity at cholinergic receptor in chicken biventer cervicis nerve muscle assessed as blockade of twitch response at 10 to 200 ug/ml in presence of tetanus
Felis catus [17] = test: Induction of fasiculated twitches in skeletal muscle of electrically stimulated cat at 0.2 to 3 mg/kg, iv relative to control; type: organism-based, Muscle tissue; set-up: dose 0.2-3 mg/kg, route intravenous; conditions: in vivo; method in brief: as §2
Gallus gallus [18] = species on record: Gallus gallus; test: (§6) Agonist activity at cholinergic receptor in chicken biventer cervicis nerve muscle assessed as twitch augmentation accompanied with contracture at 1 to 10 ug/ml
Gallus gallus [19] = species on record: Gallus gallus; test: Agonist activity at cholinergic receptor isolated from chicken biventer cervicis nerve muscle assessed as >10 ug/ml
Gallus gallus [20] = species on record: Gallus gallus; test: Agonist activity at cholinergic receptor isolated from chicken biventer cervicis nerve muscle assessed as >10 ug/ml measured after compound washout
Cavia porcellus [21] = species on record: Cavia porcellus; test: Agonist activity at muscarinic acetylcholine receptor in guinea pig ileum smooth muscle assessed as contraction measured after compound washout; type: tissue-based; method in brief: as §5
Cavia porcellus [22] = species on record: Cavia porcellus; test: Agonist activity at muscarinic acetylcholine receptor in guinea pig ileum smooth muscle assessed as contraction in presence of atropine; type: tissue-based
Method in brief: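 Guinea pig ileum was kept in Tyrode solution at 32 °C and aerated. Isotonic contractions were recorded, and concentration–effect curves were repeated after atropine 1×10^-8 M. Points are means of at least four experiments.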

Cavia porcellus [23] = species on record: Cavia porcellus; test: Agonist activity at muscarinic acetylcholine receptor in guinea pig ileum smooth muscle assessed as contraction in presence of hexamethonium; type: tissue-based; method in brief: as §5
Gallus gallus [24] = species on record: Gallus gallus; test: as §6; remark: listed apart in the source
Gallus gallus [25] = species on record: Gallus gallus; test: Agonist activity at cholinergic receptor in chicken biventer cervicis nerve muscle assessed as twitch blockade at 1 to 10 ug/ml
[26] = target: T2, Acetylcholinesterase (Gallus gallus); test: Inhibition of acetylcholine esterase in chicken biventer cervicis muscle assessed as rate of acetylcholine hydrolysis at 37 uM by Ellman's method; conditions: Muscle tissue; method in brief: as §1

Structure (SMILES): CNC(=O)Oc1ccc2c(c1)[C@]1(C)CCN(C)[C@@H]1N2C [PHYSOSTIGMINE]
- IC50 (Acetylcholinesterase): 0.02 µM

Structure (SMILES): CC1NCCc2cc(O)c(O)cc21 (stereo unspecified)
- Activity (Felis catus [1]): Dose-dependent effect
- Activity (Felis catus [2]): Active
- Activity (Felis catus [3]): inactive
- Activity (Felis catus [4]): inactive
- Activity (Felis catus [5]): inactive
- Activity (Felis catus [6]): Active
- Activity (Felis catus [7]): inactive
- Activity (Felis catus [8]): Active
- Activity (Felis catus [9]): inactive
- Activity (Gallus gallus [10]): Active
- Activity (Gallus gallus [11]): Active
- Activity (Gallus gallus [12]): Active
- Activity (Cavia porcellus [13]): inactive
- Activity [14]: 7.48 µmol/min/g
- Activity (Gallus gallus [15]): Active
- Activity (Gallus gallus [16]): Active

Structure (SMILES): Br.CC1(C)NCCc2cc(O)c(O)cc21
- Activity (Felis catus [1]): Dose-dependent effect
- Activity (Felis catus [3]): inactive
- Activity (Felis catus [5]): inactive
- Activity (Felis catus [17]): <= 100%
- Activity (Gallus gallus [18]): Active
- Activity (Gallus gallus [19]): Active
- Activity (Gallus gallus [20]): inactive
- Activity (Cavia porcellus [13]): Active
- Activity (Cavia porcellus [21]): inactive
- Activity (Cavia porcellus [22]): inactive
- Activity (Cavia porcellus [23]): Active
- IC50 (Acetylcholinesterase): 37 µM
- Activity (Gallus gallus [24]): Active
- Activity (Gallus gallus [25]): inactive
- Activity [26]: 3.55 µmol/min/g

Structure (SMILES): C[N+](C)(C)CCOC(N)=O
- Activity (Gallus gallus [19]): Active
- Activity (Cavia porcellus [13]): Active
- Activity (Cavia porcellus [21]): inactive
- Activity (Cavia porcellus [22]): inactive
